# Yeast superoxide: lowers age-related superoxide in aged yeast cells | AID 2690 | superoxide response (% of plate mean), % at 10 µM | S. cerevisiae aged cells, superoxide DHE fluorescence; hits give low values | 330,000 compounds, 0.18% hits;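 active = superoxide response under a set limit, about three screen SD below normal, cut at about 65% in these data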;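 note: yeast aged for seven days with compound at 30 °C before DHE staining; 100% = average MFI of all compound-treated wells on the plate with controls excluded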
# HIF activator: HIF pathway transcriptional activation. activation, % at 7.5 µM (by protocol). 300,000 compounds, 0.32% hits. AID 1910. U2OS HRE-luciferase reporter, luminescence; normalized: DMSO 0%, desferrioxamine 100%;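 active = mean activation of at least 10% of the iron chelator positive control signal, with at least half of replicates also reaching 10%; inconclusive = mean and replicate majority disagree about reaching 10%; inactive = mean and most replicates under 10%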
# AI-2 QS mod: Vibrio harveyi AI-2 quorum sensing modulation; Vibrio harveyi JMH597 AI-2 luminescence/OD600 ratio, 9 h; hits give low values; strain lacks LuxN and CqsS sensors; 0 = neutral-control median; activity change, % at 7.5 µM; 300,000 compounds, 0.4% hits; in the data active = activity change below about -75%, passing the limit was not always enough; inconclusive = no clear call, values can overlap the other calls;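 note: luminescence divided by OD600 gain over 9 h not by final OD600 alone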
# T cruzi inh: blocks replication of Trypanosoma cruzi; inhibition, % (concentration not given with the values); 300,000 compounds, 1.4% hits; T. cruzi beta-gal in NIH3T3, luminescence, 90 h;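 active = mean inhibition across valid replicates above about 55%, limit read from the data; inconclusive = mean below that limit but half or more replicates reach it; inactive = mean below it, under half of replicates reach it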;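 note: signal also drops with host cell toxicity which is not excluded here; 0% = plate median of DMSO wells and 100% = zero luminescence signal; higher percent means less beta-gal luminescence so fewer parasites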
#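 compound dosing = single 50 nL compound addition per well in DMSO | material = NIH/3T3 host cells with β-galactosidase reporter T. cruzi | input = 5,000 host fibroblasts per well | timing = ≥90 h infection period, 3 h prior cell attachment | read-out basis = percent inhibition of parasite-derived β-gal signal | detection = GalScreen β-gal luminescence, detergent lysis, 60 min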
# CendR NRP1 mod: NRP-1/CendR interaction modulation | O14786 | FAM-RPARPAR peptide binding to NRP-1, fluorescence polarization | inhibition, % at 25 µM | 360,000 compounds, 0.85% hits;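 active = inhibition or corrected inhibition above about 18%, plus a signal ratio from 0.5 to 1.5, limit read from the data, passing the limit was not always enough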
# Target sequence (O14786 whole entry, looked up): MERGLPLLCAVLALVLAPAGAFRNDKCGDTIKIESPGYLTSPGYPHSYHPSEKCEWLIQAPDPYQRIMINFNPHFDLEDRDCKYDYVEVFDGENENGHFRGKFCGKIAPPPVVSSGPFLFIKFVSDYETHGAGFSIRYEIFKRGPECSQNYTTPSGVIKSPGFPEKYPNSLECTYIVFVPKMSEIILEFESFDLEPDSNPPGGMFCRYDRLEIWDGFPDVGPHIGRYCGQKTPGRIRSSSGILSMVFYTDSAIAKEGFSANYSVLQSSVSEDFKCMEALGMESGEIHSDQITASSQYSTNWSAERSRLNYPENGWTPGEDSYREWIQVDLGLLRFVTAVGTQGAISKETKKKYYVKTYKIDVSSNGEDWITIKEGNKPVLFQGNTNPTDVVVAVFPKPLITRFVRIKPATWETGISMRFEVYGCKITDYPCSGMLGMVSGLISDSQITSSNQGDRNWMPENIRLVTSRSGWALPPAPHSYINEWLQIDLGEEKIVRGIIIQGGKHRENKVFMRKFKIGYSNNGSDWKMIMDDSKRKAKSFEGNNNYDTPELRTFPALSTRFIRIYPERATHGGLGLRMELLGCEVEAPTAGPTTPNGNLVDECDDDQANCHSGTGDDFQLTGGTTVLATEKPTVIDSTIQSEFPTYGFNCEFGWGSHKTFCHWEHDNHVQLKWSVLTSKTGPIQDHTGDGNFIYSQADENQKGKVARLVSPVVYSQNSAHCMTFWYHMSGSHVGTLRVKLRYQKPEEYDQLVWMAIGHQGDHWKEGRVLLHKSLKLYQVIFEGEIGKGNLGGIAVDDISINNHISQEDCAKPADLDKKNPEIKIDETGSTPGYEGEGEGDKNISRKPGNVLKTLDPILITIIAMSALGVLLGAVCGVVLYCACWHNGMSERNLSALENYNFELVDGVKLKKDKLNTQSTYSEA
# V-ATPase pHluor: yeast V-ATPase proton transport regulation by pHLuorin. S. cerevisiae, pHLuorin cytosolic pH fluorescence. response, % at 10 µM. 350,000 compounds, 0.37% hits. AID 504577; in the data active = response mostly above about 7.3%, no sharp cut-off; inactive = mostly below about 5.4%; note: actives read high
# * = called active by the depositor; u = inconclusive; x = no result shown. A selection: hits, their analogues and other compounds. The true share with any hit is near 3%.
SMILES,Yeast superoxide,HIF activator,AI-2 QS mod,T cruzi inh,CendR NRP1 mod,V-ATPase pHluor
CCCc1ccc(-c2ccc(/C=C/C(=O)O)cc2)nc1,93,-6,-22,-11,3,-2
O=C(CCl)N1c2ccccc2CCc2ccccc21,89,0,-10,71*,9,-67
CCCCNC(=O)C[C@@H]1C[C@@]2(C(=O)OC)CC(C)(C)CC=C2N(Cc2ccc3c(c2)OCO3)C1=O,x,x,x,x,-11,x
C/C(Cn1cnc([N+](=O)[O-])n1)=N\NC(=O)c1ccncc1,94,0,8,49,9,-1
Cc1cc(N2CCN(c3ccccc3)CC2)nc(NCc2ccccc2)n1,99,-1,x,55*,-10,-8
Cc1ccc(C)c(OCCCN2CCc3ccccc3C2)c1,107,-3,19,15,16,0
Cn1c(COc2ccc(C(=O)O)cc2)nc2ccccc21,99,-2,17,4,14,-1
CC(=O)c1sc(N2CCOCC2)nc1-c1ccccc1,108,0,18,-10,30*,7
O=C1CCc2cc(NS(=O)(=O)c3ccc(Br)cc3)cc3c2N1CC3,102,-1,-3,-15,2,3
Cc1ccc(S(=O)(=O)n2ccc3cccnc32)cc1,92,1,23,3,7,1
O=C(/C=C/c1ccccc1)OCc1cncs1,91,2,-64,-2,0,0
O=C(N/N=C\c1ccc([N+](=O)[O-])s1)C1COc2ccccc2O1 (centres undefined),115,1,-86*,16,-8,10
COCCNC(=O)c1sc2nc(-c3ccccc3)cn2c1C,90,71*,10,0,-4,10
CSc1ccc(-c2cc3c(c4c2ccn4C)C2CCC3C2)cc1 (centres undefined),x,x,x,x,25*,x
CCc1nc(Nc2ccc(O)cc2)c2oc3ccccc3c2n1,139,0,19,-10,6,-1
CCc1ccc(OCC(=O)NNC(=S)NC(=O)C2CC2)c(Br)c1,78,x,-85*,x,10,-2
O=C(CCCn1cnc([N+](=O)[O-])n1)Nc1ccc(Cl)cc1Cl,133,0,23,58*,5,-5
CC(C)CCNC(=O)c1cn(C)c2ccc(S(=O)(=O)N3CCCC3)cc2c1=O,176,3,10,7,-2,1
COC(=O)N1CCCCC1c1cc(C(=O)N2CCOCC2)no1 (centres undefined),x,x,x,x,26*,x
COC(=O)c1ccccc1NS(=O)(=O)c1ccc2c(c1)oc(=O)n2C,101,-1,-5,11,1,-5
CNS(=O)(=O)c1cccc(C(=O)OCC(=O)c2ccc(S(=O)(=O)N3CCCCC3)cc2)c1,106,0,37,-6,-2,-1
CC1(C(=O)NS(=O)(=O)c2ccccc2Cl)CCN1C(=O)CC1CC1 (centres undefined),x,x,x,x,28*,x
COc1cc(C(Nc2ccccn2)c2ccc3ccc(C)nc3c2O)cc(OC)c1O (centres undefined),90,6,52,52,-19,2
C/C(=N\NC(=O)c1ccc(O)cc1)c1cc2ccccc2o1,97,1,46,4,-4,-12
COc1ccc(C(Nc2cc(C)ccn2)c2ccc3ccc(C)nc3c2O)cc1 (centres undefined),83,1,39,59*,4,1
SMILES,Yeast superoxide,HIF activator,AI-2 QS mod,T cruzi inh,CendR NRP1 mod,V-ATPase pHluor
CC(C)C[C@@H](CSc1ccc(Br)cc1)N1CCN(CC(C)C)CCC1=O,x,3,2,23,21*,-1
COc1ccc(CCN2CCCC(CN(C)C(=O)c3cc(C)oc3C)C2)cc1 (centres undefined),91,4,12,63*,-1,-3
C[C@@H]1CN([C@@H](C)CO)C(=O)CCCn2cc(nn2)CO[C@H]1CN(C)S(=O)(=O)c1ccccc1C#N,x,x,x,x,-5,1
CC1CCc2c(sc(NC(=O)CCCn3cnc([N+](=O)[O-])n3)c2C(N)=O)C1 (centres undefined),109,0,34,53,-12,0
CC(C)Cc1c(O)nc(SCC(=O)N2CCCCCC2)[nH]c1=O,107,0,20,12,20,4
Cc1[nH]c2ccccc2c1C(=O)NS(=O)(=O)Nc1ccccc1,89,0,19,-11,-4,-1
CCCCOc1ccc(C(=O)NCC(=O)OC2CCOC2=O)cc1 (centres undefined),96,305*,11,-9,-4,2
CC(C)(Cc1nc2ccccc2[nH]1)C(=O)O,116,0,14,-4,4,2
Cc1cccc(C)c1NC(=O)CN1CCN(C(=O)c2ccc(OCc3cn4ccccc4n3)cc2)CC1,100,x,x,x,30*,0
OC(C#CCN1CCCC1)(c1ccccc1)c1cccnc1 (centres undefined),94,1,17,42,-15,-2
CN(Cc1nc2c(s1)CCCC2)C(=O)CCc1nnc(-c2ccc3c(c2)OCO3)o1,121,-1,8,1,10,0
CC1CCC/C(=N\NC(=O)COc2ccccc2Cl)C1 (centres undefined),90,0,21,2,1,-1
Cc1ccccc1N1CCN(C(=O)c2ccc(Oc3ccc(C(F)(F)F)cn3)cc2)CC1,86,0,14,58*,-8,1
COC(=O)COc1ccc(S(=O)(=O)N2CCN(c3ccc(OC)cc3)CC2)cc1,105,0,25,-6,24*,-2
Fc1ccc(Nc2nc(-c3ccncc3)nc3ccccc23)cc1,93,0,34,36,-8,-3
CN(C)/N=C/c1ccc(Sc2ccc([N+](=O)[O-])cc2[N+](=O)[O-])o1,88,0,10,-7,33*,0
CC(=O)Nc1nc(NC(=O)/C=C/c2ccccc2)n(-c2ccccc2)n1,110,10*,-33,27,-3,-2
COc1ccc(/C=N/NC(=O)c2cc(C(C)(C)C)[nH]n2)cc1COc1ccc(F)cc1F,99,-1,34,2,39*,-2
O=C(O)c1ccc(N/N=C/c2ccc(F)c(F)c2)cc1,125,0,-94*,-7,-9,-21

# From PubChem BioAssay
